High-throughput results (PubChem BioAssay)
Only some compounds are listed: those with a hit (about 12% of all), similar ones and a draw of the others.
Lmaj promast = inhibitors of Leishmania major promastigote growth; 200,000 compounds, 9% hits; inhibition, % at 10 µM; AID 1063; Leishmania major promastigotes, resazurin fluorescence viability; in the data active = inhibition above about 50%;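 also: promastigotes grown with compound for 44 hours at 28 °C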
ABCG2 block = inhibitors of human ABCG2 transporter, ABCB1 counter-screen; Q9UNQ0; IgMXP3 cells, JC-1 efflux, flow cytometry; inhibition, % at 6.6 µM; 190,000 compounds, 0.1% hits;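 active = inhibition above 80%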;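 also: 0% = DMSO and 100% = nicardipine control wells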
Target sequence (Q9UNQ0 whole entry, looked up): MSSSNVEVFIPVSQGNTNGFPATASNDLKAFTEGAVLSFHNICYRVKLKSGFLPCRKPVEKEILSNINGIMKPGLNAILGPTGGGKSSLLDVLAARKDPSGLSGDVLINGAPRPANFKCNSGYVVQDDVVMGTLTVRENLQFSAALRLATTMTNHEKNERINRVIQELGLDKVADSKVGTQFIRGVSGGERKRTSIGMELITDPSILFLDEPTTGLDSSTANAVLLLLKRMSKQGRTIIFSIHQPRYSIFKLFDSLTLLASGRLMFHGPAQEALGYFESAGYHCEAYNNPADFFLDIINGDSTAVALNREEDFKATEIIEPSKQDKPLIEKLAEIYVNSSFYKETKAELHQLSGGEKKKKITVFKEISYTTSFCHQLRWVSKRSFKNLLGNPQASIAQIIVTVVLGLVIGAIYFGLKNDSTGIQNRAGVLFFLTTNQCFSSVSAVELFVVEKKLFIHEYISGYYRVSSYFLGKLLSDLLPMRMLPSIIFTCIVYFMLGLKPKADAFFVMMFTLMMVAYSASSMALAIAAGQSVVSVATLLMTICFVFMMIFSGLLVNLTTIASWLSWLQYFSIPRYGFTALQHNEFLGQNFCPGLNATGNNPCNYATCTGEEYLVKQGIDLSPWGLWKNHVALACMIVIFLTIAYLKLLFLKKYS
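System: two drug-resistant human cell lines, ABCG2 and ABCB1; controls: nicardipine high and DMSO low controls; times: 10 min exposure at 25 °C with rotation, no wash; detection: flow cytometry of retained JC-1 fluorescence; read-out basis: percent efflux inhibition, scaled nicardipine 100% to DMSO 0%; doses: one concentration, 6.6 µM final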
ABCB1 inh = inhibitors of human ABCB1 transporter, ABCG2 counter-screen. inhibition, % at 6.6 µM. 190,000 compounds, 0.067% hits. AID 1326. CCRF-Adr cells, JC-1 efflux, flow cytometry; in the data active = inhibition above about 40%;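 also: 0% = vehicle and 100% = reference inhibitor; higher value means more JC-1 retained so stronger ABCB1 efflux block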
WT yeast gro inh = growth inhibition of WT yeast, mitochondrial fusion screen | mitochondrial fusion phenotypic screen, WT strain | inhibition, % at 10 µM | 190,000 compounds, 2.1% hits | AID 1362; in the data active = inhibition above about 58%; tested in S. cerevisiae
RAM inhibit = blocks the yeast RAM network; S. cerevisiae dse1pr::URA3 reporter, 5-FOA growth OD615, 2 d; analog-sensitive cbk1-as2 kinase mutant strain; inhibition, % at 50 µM; 190,000 compounds, 1.8% hits; AID 868;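 active = inhibition above a set limit, 3 SD over mean compound inhibition, cut at about 8.4% in these data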;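 also: 0% = DMSO-only wells with no growth and 100% = 10 µM 1-NA-PP1 full growth; inhibition rescues growth on 5-FOA so higher OD means more RAM inhibition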
* marks the source's active call; other numbers are inactive results; x = no result given.

SMILES	Lmaj promast	ABCG2 block	ABCB1 inh	WT yeast gro inh	RAM inhibit
COc1cc(-c2cc(C(=O)Nc3ccccc3N3CCOCC3)c3ccccc3n2)cc(OC)c1OC	60.6*	8.2	8.0	22.2	1.0
N=c1c2ccccc2nnn1-c1ccc(C(F)(F)F)cc1	3.3	12.0	0.8	11.0	4.2
COCCNCCCOc1ccc(C(C)(C)c2ccccc2)cc1	98.6*	1.7	0.8	2.7	0.7
CCOC(=O)CC(NC(=O)C(CC)c1ccccc1)c1ccccc1Cl (stereo not drawn)	94.9*	41.0	5.4	4.8	-0.9
N#Cc1cc(C#N)c(N2CCN(c3ccccn3)CC2)nc1N	2.1	1.5	0.5	-14.7	0.3
COc1cc(OC)c(NC(=O)c2cccc(F)c2)cc1Cl	-5.0	22.5	0.7	11.9	2.9
Cc1ccccc1N=C(NOCc1ccc(Cl)cc1Cl)c1nonc1N	12.8	6.5	0.2	77.8*	6.9
C=C(C)COc1ccc2c(CC)cc(=O)oc2c1C	61.7*	34.5	1.1	-22.5	0.3
Cc1nn(-c2ccc(C(=O)O)cc2)c(N)c1-c1ccccc1	-6.9	5.7	0.2	-2.0	1.3
O=C(CN1CCN(S(=O)(=O)c2ccc3ccccc3c2)CC1)Nc1ccc2c(c1)CCC2	89.2*	-4.0	1.8	6.9	2.4
O=C(O)COc1ccc(C(=O)c2ccccc2)cc1	-3.0	0.1	0.4	-4.0	-1.2
COc1ccc(-n2c(SCc3ccc([N+](=O)[O-])cc3)nnc2-c2ccccc2)cc1	15.4	9.9	2.6	33.5	1.6
COc1cccc(/C=N/NC(N)=S)c1OCc1cccc(Cl)c1	69.9*	1.9	0.2	-7.8	1.9
Cc1cc(-c2ccc(/C=N/n3cnnc3)o2)ccc1Cl	65.2*	-10.9	-0.9	10.0	1.7
N#Cc1c(NC(=O)CSc2ncn[nH]2)sc2c1CCCC2	-9.9	23.4	0.8	-23.2	-0.1
CCCCCCCCCS(=O)(=O)N/N=C/c1cccc([N+](=O)[O-])c1	-4.1	0.5	0.2	88.4*	8.7*
COc1ccc(Cn2c(SCc3cc(C)ccc3C)nc3cc(OC)c(OC)cc3c2=N)cc1	100.7*	8.5	10.7	3.2	0.0
Cn1cc(C(=O)N/N=C/C=C/c2ccccc2)ccc1=O	36.0	6.9	0.2	-10.2	-0.3
CC1=C(C(=O)Nc2ccccc2)C(c2cccnc2)n2ncnc2N1 (stereo not drawn)	-1.6	-3.0	0.1	5.5	0.6
NCCOc1ccc(C2CCCCC2)cc1	100.0*	-0.4	0.3	15.6	0.9
COc1ccc(-c2csc(C3=C(O)CN(C(C)C)C3=N)n2)cc1OC	71.5*	6.0	0.6	-4.5	3.4
Cc1ccc2[nH]c3c(c2c1)CN(C(=O)CN1CCN(Cc2ccc4c(c2)OCO4)CC1)CC3	95.2*	-3.0	-2.3	-3.6	-0.9
CN1C(=O)/C(=C/c2ccccc2OCc2ccccc2F)NC1=S	61.6*	-0.1	-0.5	16.7	7.3
CC(NC(=S)Nc1c(Br)cccc1OC(F)F)C(C)(C)C (stereo not drawn)	59.9*	1.0	0.7	13.2	-0.7
Cc1ccc(-c2cc(-c3ccc(C)o3)nc(N)c2C#N)cc1	27.9	-0.2	0.1	-27.9	1.3
SMILES	Lmaj promast	ABCG2 block	ABCB1 inh	WT yeast gro inh	RAM inhibit
CS(=O)(=O)N(CC(=O)NCCSCc1cccc(Cl)c1)c1ccc2c(c1)OCO2	8.9	20.8	3.8	-20.9	-0.3
CCN1C(=O)/C(=C\C(=O)c2cccs2)c2cc(Br)ccc21	99.9*	15.5	1.8	86.8	7.4
CC(=O)N1CCN(C(=O)CSc2nc3c(cnn3-c3ccccc3)c(=O)[nH]2)CC1	9.3	6.1	0.2	11.0	0.9
CC[n+]1ccccc1/C=C/c1ccc(N(C)C)cc1	96.1*	-0.4	1.3	2.3	0.5
CC(=O)N1CCN(c2ccc(NC(=O)COc3ccc(Cl)cc3Cl)cc2)CC1	-3.7	13.0	1.5	8.0	10.1*
COc1cc(NC(=S)Nc2ccc(N(C)C(C)=O)cc2)cc(OC)c1	-2.5	2.2	0.3	-4.9	2.5
O=C(Nc1ncccc1Cl)c1cccc(F)c1	-6.6	0.1	-0.1	-8.8	-0.6
Cc1c(C(=O)N/N=C/c2ccncc2)no[n+]1[O-]	-7.0	5.1	1.4	-15.4	0.9
CCOC(=O)c1c(NC(=O)CN2CCOCC2)sc(C(=O)NC)c1C	5.0	4.0	0.6	14.8	-0.2
O=C(Nc1ccccn1)C(F)(F)C(F)(F)C(F)(F)C(F)(F)C(=O)Nc1ccccn1	69.8*	25.2	1.0	-7.0	3.3
CCSc1nc(-c2ccc(OC)cc2)cc(-c2ccccc2)c1C#N	0.5	10.2	0.8	33.1	8.0
CC(NCC(O)COCc1ccc(Cl)cc1)c1ccccc1 (stereo not drawn)	48.5	1.9	0.2	19.6	-0.6
COc1cc(C(=O)Nc2ccc(NC(C)=O)cc2)ccc1OCc1ccccc1	-2.0	0.9	-0.1	-4.3	2.9
COc1ccc(CN=C2NC(=O)CC(C(=O)Nc3cc(C)cc(C)c3)S2)cc1 (stereo not drawn)	-8.0	-0.8	-0.2	-1.5	1.2
Cc1cccc(C(=O)NNC(=O)c2ccccc2C)c1	-3.0	5.9	0.5	6.7	4.3
Fc1cccc(/C=N/Nc2ccc3ccccc3n2)c1	51.8*	-0.9	-0.7	20.2	0.1
O=C(Nc1cccc(S(=O)(=O)Nc2ccccc2F)c1)c1ccc2ccccc2n1	4.8	0.7	-0.1	86.7*	5.0
COc1ccc(C2CC(C(F)(F)F)n3nc(C(=O)Nc4c(C)n(C)n(-c5ccccc5)c4=O)c(Cl)c3N2)cc1 (stereo not drawn)	69.0*	28.1	1.7	-6.2	1.2
O=c1[nH]ncc(N2CCN(C(c3ccccc3)c3ccccc3)CC2)c1Cl	92.9*	33.1	1.1	68.5*	1.6
O=C(Nc1ccc(Cl)c(Cl)c1)Nc1ccc(N2CCCC2)c(S(=O)(=O)Nc2ccccc2Cl)c1	98.7*	-3.6	-1.0	42.6	4.8
CCOC1=NN(c2ccccc2)C(=O)/C1=C\N(C)C	-3.8	2.6	0.0	-3.9	0.6
COc1cccc(C2C(C#N)=C(N)OC3=C2C(=O)CC(c2ccco2)C3)c1OCc1ccc(F)cc1 (stereo not drawn)	75.5*	5.0	1.4	31.6	1.5
COc1ccc(CCNC(=O)CNS(=O)(=O)c2cccs2)cc1OC	-6.5	4.7	0.3	-5.2	0.8
COc1ccc(-c2nn3c(-c4ccccc4)nnc3s2)cc1	-3.6	14.9	-0.2	20.9	5.7
Cc1ccc(N2C(=O)C3C4CC(=O)C(c5ccccc54)C3C2=O)cc1C (stereo not drawn)	-3.2	17.0	0.9	15.1	2.1
Cc1cc(C(=O)N/N=C/c2cc(Br)cc(Br)c2OC(=O)c2ccccc2)n[nH]1	81.2*	-2.6	-0.6	-46.9	1.6
CN(C)CCCN(C(=O)c1ccc2c(c1)CCCC2)c1nc2c(F)cccc2s1	28.6	1.4	1.0	26.9	1.4
Cc1cc(C)c(S(=O)(=O)NCC(=O)NCc2ccccn2)c(C)c1	-1.6	3.3	0.9	-7.8	2.1
